Structures are written as SMILES. Activity calls are given as the source filed them. The calls are words filed in the database; no cut-off is given here. Where a SMILES comes first, the peptide text is derived from it. [ ]: non-standard residue; d: D form. The star is where a group is joined. Ethyl(2-stearoyloxy) = CCCCCCCCCCCCCCCCCC(=O)OCC*; CH2CH2OBz(4-tBu) = CC(C)(C)c1ccc(C(=O)OCC*)cc1; Ethyl(2-decanoyloxy) = CCCCCCCCCC(=O)OCC*; Ethyl(2-butanoyloxy) = CCCC(=O)OCC*; Ethyl(2-OPiv) = CC(C)(C)C(=O)OCC*; Mpa = O=C(O)CCS

Chain of Gap junction alpha-1 protein (Homo sapiens) (P17302 whole entry): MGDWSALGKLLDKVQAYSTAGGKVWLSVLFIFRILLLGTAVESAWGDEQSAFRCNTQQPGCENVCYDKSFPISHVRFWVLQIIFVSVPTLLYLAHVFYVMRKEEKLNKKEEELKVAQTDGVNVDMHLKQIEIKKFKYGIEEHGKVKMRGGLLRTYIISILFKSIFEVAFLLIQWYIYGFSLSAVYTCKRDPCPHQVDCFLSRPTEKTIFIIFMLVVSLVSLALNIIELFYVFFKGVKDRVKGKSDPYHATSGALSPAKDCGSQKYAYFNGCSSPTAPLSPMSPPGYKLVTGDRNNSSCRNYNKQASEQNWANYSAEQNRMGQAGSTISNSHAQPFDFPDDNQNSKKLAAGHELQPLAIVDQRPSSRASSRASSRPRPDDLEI

The target of the test is Gap junction alpha-1 protein (Homo sapiens) (UniProt P17302). The test is described as follows: Inhibition of Cx43 in hypoxic-acidic ion-shifted ringers solution-induced human cerebral microvascular endothelial cell model of ischaemic injury assessed as ATP release at 10 uM measured after 2 hrs by luciferin-luciferase based luminescence assay relative to control. The arrangement: scale not given: the % may be the effect or the level left. The procedure, abridged:
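hCMVEC (passages 8-17) seeded at 2 x 10^6/well on collagen-I (1 µg/cm²) and grown 48 h to a confluent monolayer. Washed in NR, then exposed 2 h in HAIR (pH 6.6, N₂-bubbled, low Ca²⁺, K-gluconate/NMDG) containing peptide at 10 µM. Supernatant diluted 1:10 in firefly luciferase mix and read at 560 nm against an ATP standard (0-50 nM). Expressed as % of HAIR-only, mean of n=3.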
As for `CCCCCCCCCC(=O)OCCSC[C@H](NC(=O)[C@H](CC(C)C)NC(=O)[C@H](Cc1ccccc1)NC(=O)[C@H](CS)NC(=O)[C@H](CC(=O)O)NC(=O)[C@@H](N)C(C)C)C(=O)N[C@@H](CCCNC(=N)N)C(=O)N1CCC[C@H]1C(=O)N[C@H](C(=O)N[C@@H](CCC(=O)O)C(=O)N[C@@H](CCCCN)C(=O)N[C@H](C(=O)O)[C@@H](C)O)[C@@H](C)O` (H-VDCFLC(Ethyl(2-decanoyloxy))RPTEKT-OH), the outcome was inactive.

As to `CCCCCCCCCCCCCCCCCC(=O)OCCSCCC(=O)N[C@H](C(=O)N[C@@H](CC(=O)O)C(=O)N[C@@H](CS)C(=O)N[C@@H](Cc1ccccc1)C(=O)N[C@@H](CC(C)C)C(=O)N[C@@H](CO)C(=O)N[C@@H](CCCNC(=N)N)C(=O)N1CCC[C@H]1C(=O)N[C@H](C(=O)N[C@@H](CCC(=O)O)C(=O)N[C@@H](CCCCN)C(=O)N[C@H](C(=O)O)[C@@H](C)O)[C@@H](C)O)C(C)C` ([Mpa](Ethyl(2-stearoyloxy))VDCFLSRPTEKT-OH), the outcome was inactive.

In the case of `CCCC(=O)OCCSC[C@H](NC(=O)[C@@H](NC(=O)[C@@H]1CCCN1C(=O)[C@H](CCCNC(=N)N)NC(=O)[C@H](CO)NC(=O)[C@H](CC(C)C)NC(=O)[C@H](Cc1ccccc1)NC(=O)[C@H](CS)NC(=O)[C@H](CC(=O)O)NC(=O)[C@@H](N)C(C)C)[C@@H](C)O)C(=O)N[C@@H](CCCCN)C(=O)N[C@H](C(=O)O)[C@@H](C)O` (H-VDCFLSRPTC(Ethyl(2-butanoyloxy))KT-OH), the Activity amounted to 32%.

`CCCC(=O)OCCSC[C@H](NC(=O)[C@H](CCCCN)NC(=O)[C@H](CCC(=O)O)NC(=O)[C@@H](NC(=O)[C@@H]1CCCN1C(=O)[C@H](CCCNC(=N)N)NC(=O)[C@H](CO)NC(=O)[C@H](CC(C)C)NC(=O)[C@H](Cc1ccccc1)NC(=O)[C@H](CS)NC(=O)[C@H](CC(=O)O)NC(=O)[C@@H](N)C(C)C)[C@@H](C)O)C(=O)O` (H-VDCFLSRPTEKC(Ethyl(2-butanoyloxy))-OH): the outcome was inactive.

On to `CC(C)C[C@H](NC(=O)[C@H](Cc1ccccc1)NC(=O)[C@H](CS)NC(=O)[C@H](CC(=O)O)NC(=O)[C@@H](N)CSCCOC(=O)C(C)(C)C)C(=O)N[C@@H](CO)C(=O)N[C@@H](CCCNC(=N)N)C(=O)N1CCC[C@H]1C(=O)N[C@H](C(=O)N[C@@H](CCC(=O)O)C(=O)N[C@@H](CCCCN)C(=O)N[C@H](C(=O)O)[C@@H](C)O)[C@@H](C)O` (H-C(Ethyl(2-OPiv))DCFLSRPTEKT-OH), for which the result was inactive.

As for `CCCCCCCCCC(=O)OCCSC[C@H](NC(=O)[C@@H](NC(=O)[C@@H]1CCCN1C(=O)[C@H](CCCNC(=N)N)NC(=O)[C@H](CO)NC(=O)[C@H](CC(C)C)NC(=O)[C@H](Cc1ccccc1)NC(=O)[C@H](CS)NC(=O)[C@H](CC(=O)O)NC(=O)[C@@H](N)C(C)C)[C@@H](C)O)C(=O)N[C@@H](CCCCN)C(=O)N[C@H](C(=O)O)[C@@H](C)O` (H-VDCFLSRPTC(Ethyl(2-decanoyloxy))KT-OH), the Activity amounted to 96%.

On to `CC(C)C[C@H](NC(=O)[C@H](Cc1ccccc1)NC(=O)[C@H](CS)NC(=O)[C@H](CC(=O)O)NC(=O)[C@@H](NC(=O)CCSCCOC(=O)c1ccc(C(C)(C)C)cc1)C(C)C)C(=O)N[C@@H](CO)C(=O)N[C@@H](CCCNC(=N)N)C(=O)N1CCC[C@H]1C(=O)N[C@H](C(=O)N[C@@H](CCC(=O)O)C(=O)N[C@@H](CCCCN)C(=O)N[C@H](C(=O)O)[C@@H](C)O)[C@@H](C)O` ([Mpa](CH2CH2OBz(4-tBu))VDCFLSRPTEKT-OH), for which the result was inactive.

For the compound `CCCCCCCCCC(=O)OCCSC[C@H](NC(=O)[C@H](CS)NC(=O)[C@H](CC(=O)O)NC(=O)[C@@H](N)C(C)C)C(=O)N[C@@H](CC(C)C)C(=O)N[C@@H](CO)C(=O)N[C@@H](CCCNC(=N)N)C(=O)N1CCC[C@H]1C(=O)N[C@H](C(=O)N[C@@H](CCC(=O)O)C(=O)N[C@@H](CCCCN)C(=O)N[C@H](C(=O)O)[C@@H](C)O)[C@@H](C)O` (H-VDCC(Ethyl(2-decanoyloxy))LSRPTEKT-OH), the result was inactive.

As for `CCCC(=O)OCCSC[C@H](N)C(=O)N[C@@H](CC(=O)O)C(=O)N[C@@H](CS)C(=O)N[C@@H](Cc1ccccc1)C(=O)N[C@@H](CC(C)C)C(=O)N[C@@H](CO)C(=O)N[C@@H](CCCNC(=N)N)C(=O)N1CCC[C@H]1C(=O)N[C@H](C(=O)N[C@@H](CCC(=O)O)C(=O)N[C@@H](CCCCN)C(=O)N[C@H](C(=O)O)[C@@H](C)O)[C@@H](C)O` (H-C(Ethyl(2-butanoyloxy))DCFLSRPTEKT-OH), the result was inactive.

For the compound `CCCC(=O)OCCSCCC(=O)N[C@H](C(=O)N[C@@H](CC(=O)O)C(=O)N[C@@H](CS)C(=O)N[C@@H](Cc1ccccc1)C(=O)N[C@@H](CC(C)C)C(=O)N[C@@H](CO)C(=O)N[C@@H](CCCNC(=N)N)C(=O)N1CCC[C@H]1C(=O)N[C@H](C(=O)N[C@@H](CCC(=O)O)C(=O)N[C@@H](CCCCN)C(=O)N[C@H](C(=O)O)[C@@H](C)O)[C@@H](C)O)C(C)C` ([Mpa](Ethyl(2-butanoyloxy))VDCFLSRPTEKT-OH), the Activity came to 28.8%.

Turning to `CCCCCCCCCC(=O)OCCSC[C@H](NC(=O)[C@@H]1CCCN1C(=O)[C@H](CCCNC(=N)N)NC(=O)[C@H](CO)NC(=O)[C@H](CC(C)C)NC(=O)[C@H](Cc1ccccc1)NC(=O)[C@H](CS)NC(=O)[C@H](CC(=O)O)NC(=O)[C@@H](N)C(C)C)C(=O)N[C@@H](CCC(=O)O)C(=O)N[C@@H](CCCCN)C(=O)N[C@H](C(=O)O)[C@@H](C)O` (H-VDCFLSRPC(Ethyl(2-decanoyloxy))EKT-OH), the outcome was inactive.

For `CC(C)C[C@H](NC(=O)[C@H](Cc1ccccc1)NC(=O)[C@H](CS)NC(=O)[C@H](CC(=O)O)NC(=O)[C@@H](N)C(C)C)C(=O)N[C@@H](CO)C(=O)N[C@@H](CCCNC(=N)N)C(=O)N1CCC[C@H]1C(=O)N[C@@H](CSCCOC(=O)c1ccc(C(C)(C)C)cc1)C(=O)N[C@@H](CCC(=O)O)C(=O)N[C@@H](CCCCN)C(=O)N[C@H](C(=O)O)[C@@H](C)O` (H-VDCFLSRPC(CH2CH2OBz(4-tBu))EKT-OH), the result was inactive.

`CC(C)C[C@H](NC(=O)[C@H](Cc1ccccc1)NC(=O)[C@H](CS)NC(=O)[C@H](CC(=O)O)NC(=O)[C@@H](N)C(C)C)C(=O)N[C@@H](CO)C(=O)N[C@@H](CCCNC(=N)N)C(=O)N1CCC[C@H]1C(=O)N[C@H](C(=O)N[C@@H](CSCCOC(=O)c1ccc(C(C)(C)C)cc1)C(=O)N[C@@H](CCCCN)C(=O)N[C@H](C(=O)O)[C@@H](C)O)[C@@H](C)O` (H-VDCFLSRPTC(CH2CH2OBz(4-tBu))KT-OH): the outcome was inactive.

For `CC(C)C[C@H](NC(=O)[C@H](Cc1ccccc1)NC(=O)[C@H](CS)NC(=O)[C@H](CC(=O)O)NC(=O)[C@@H](N)C(C)C)C(=O)N[C@@H](CSCCOC(=O)c1ccc(C(C)(C)C)cc1)C(=O)N[C@@H](CCCNC(=N)N)C(=O)N1CCC[C@H]1C(=O)N[C@H](C(=O)N[C@@H](CCC(=O)O)C(=O)N[C@@H](CCCCN)C(=O)N[C@H](C(=O)O)[C@@H](C)O)[C@@H](C)O` (H-VDCFLC(CH2CH2OBz(4-tBu))RPTEKT-OH), the outcome was inactive.

`CC(C)C[C@H](NC(=O)[C@H](Cc1ccccc1)NC(=O)[C@H](CS)NC(=O)[C@H](CC(=O)O)NC(=O)[C@@H](NC(=O)CCSCCOC(=O)C(C)(C)C)C(C)C)C(=O)N[C@@H](CO)C(=O)N[C@@H](CCCNC(=N)N)C(=O)N1CCC[C@H]1C(=O)N[C@H](C(=O)N[C@@H](CCC(=O)O)C(=O)N[C@@H](CCCCN)C(=O)N[C@H](C(=O)O)[C@@H](C)O)[C@@H](C)O` ([Mpa](Ethyl(2-OPiv))VDCFLSRPTEKT-OH): the result was inactive.

Regarding `CC(C)C[C@H](NC(=O)[C@H](Cc1ccccc1)NC(=O)[C@H](CS)NC(=O)[C@H](CC(=O)O)NC(=O)[C@@H](N)CSCCOC(=O)c1ccc(C(C)(C)C)cc1)C(=O)N[C@@H](CO)C(=O)N[C@@H](CCCNC(=N)N)C(=O)N1CCC[C@H]1C(=O)N[C@H](C(=O)N[C@@H](CCC(=O)O)C(=O)N[C@@H](CCCCN)C(=O)N[C@H](C(=O)O)[C@@H](C)O)[C@@H](C)O` (H-C(CH2CH2OBz(4-tBu))DCFLSRPTEKT-OH), the result was inactive.

For `CC(C)C[C@H](NC(=O)[C@H](Cc1ccccc1)NC(=O)[C@H](CS)NC(=O)[C@H](CC(=O)O)NC(=O)[C@@H](N)C(C)C)C(=O)N[C@@H](CO)C(=O)N[C@@H](CCCNC(=N)N)C(=O)N1CCC[C@H]1C(=O)N[C@H](C(=O)N[C@@H](CCC(=O)O)C(=O)N[C@@H](CCCCN)C(=O)N[C@@H](CSCCOC(=O)c1ccc(C(C)(C)C)cc1)C(=O)O)[C@@H](C)O` (H-VDCFLSRPTEKC(CH2CH2OBz(4-tBu))-OH), the outcome was inactive.

For the compound `CC(C)C[C@H](NC(=O)[C@H](Cc1ccccc1)NC(=O)[C@H](CS)NC(=O)[C@H](CC(=O)O)NC(=O)[C@@H](N)C(C)C)C(=O)N[C@@H](CO)C(=O)N[C@@H](CCCNC(=N)N)C(=O)N1CCC[C@H]1C(=O)N[C@H](C(=O)N[C@@H](CCC(=O)O)C(=O)N[C@@H](CCCCN)C(=O)N[C@@H](CSCCOC(=O)C(C)(C)C)C(=O)O)[C@@H](C)O` (H-VDCFLSRPTEKC(Ethyl(2-OPiv))-OH), the outcome was inactive.

In the case of `CC(C)C[C@H](NC(=O)[C@H](CSCCOC(=O)C(C)(C)C)NC(=O)[C@H](CS)NC(=O)[C@H](CC(=O)O)NC(=O)[C@@H](N)C(C)C)C(=O)N[C@@H](CO)C(=O)N[C@@H](CCCNC(=N)N)C(=O)N1CCC[C@H]1C(=O)N[C@H](C(=O)N[C@@H](CCC(=O)O)C(=O)N[C@@H](CCCCN)C(=O)N[C@H](C(=O)O)[C@@H](C)O)[C@@H](C)O` (H-VDCC(Ethyl(2-OPiv))LSRPTEKT-OH), the Activity came to 23.4%.

As to `CCCCCCCCCCCCCCCCCC(=O)OCCSC[C@H](NC(=O)[C@@H](NC(=O)[C@@H]1CCCN1C(=O)[C@H](CCCNC(=N)N)NC(=O)[C@H](CO)NC(=O)[C@H](CC(C)C)NC(=O)[C@H](Cc1ccccc1)NC(=O)[C@H](CS)NC(=O)[C@H](CC(=O)O)NC(=O)[C@@H](N)C(C)C)[C@@H](C)O)C(=O)N[C@@H](CCCCN)C(=O)N[C@H](C(=O)O)[C@@H](C)O` (H-VDCFLSRPTC(Ethyl(2-stearoyloxy))KT-OH), the Activity stood at 83.7%.
